From ChEMBL document CHEMBL3862011, “Neuroprotective effects of benzyloxy substituted small molecule monoamine oxidase B inhibitors in Parkinson's disease” (Bioorg Med Chem, 2016)
Activity calls are given as the source filed them. The calls are words filed in the database; no cut-off is given here.

Experiments:
[1] = Cytotoxicity against rat PC12 cells assessed as cell survival at 100 uM after 24 hrs by MTT assay relative to control; assay type: toxicity, PC-12; conditions: read-out: Survival
[2] = Neuroprotective activity against 6-OHDA-induced toxicity in rat PC12 cells assessed as cell survival at 20 uM preincubated for 24 hrs followed by 6-OHDA addition measured after 24 hrs by MTT assay relative to control; assay type: functional; conditions: PC-12, read-out: Survival
In short: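 PC12 cells seeded 5×10^3/well, after 24 h given compound at 20 μM for 24 h at 37 °C, then exposed to 6-OHDA (40 μM) or rotenone (1 μM) for 24 h. […] Mean ± SEM of three independent experiments.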

PC-12 [3] = assay: Neuroprotective activity against 6-OHDA-induced toxicity in rat PC12 cells assessed as increase in cell survival preincubated for 24 hrs followed by 6-OHDA addition measured after 24 hrs by MTT assay; assay type: functional, cell-based
In short: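 PC12 cells in RPMI-1640 with 10% FBS were seeded at 5×10^3 cells/well. After 24 h, compounds at 20 μM were added for 24 h at 37 °C, followed by 6-OHDA (40 μM) or rotenone (1 μM) for 24 h. Viability by MTT (570 nm, reference 630 nm), expressed as percent of untreated control. […] Mean ± SEM.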

PC-12 [4] = assay: Neuroprotective activity against 6-OHDA-induced apoptosis in rat PC12 cells assessed as early apoptotic cells at 5 uM after 24 hrs by 7-AAD/annexin V APC staining-based flow cytometric method (reference value: 42.1%); assay type: functional
PC-12 [5] = assay: Neuroprotective activity against 6-OHDA-induced apoptosis in rat PC12 cells assessed as late apoptotic cells at 5 uM after 24 hrs by 7-AAD/annexin V APC staining-based flow cytometric method (reference value: 4.4%); assay type: functional
PC-12 [6] = assay: Neuroprotective activity against 6-OHDA-induced apoptosis in rat PC12 cells assessed as necrotic cells at 5 uM after 24 hrs by 7-AAD/annexin V APC staining-based flow cytometric method (reference value: 0.6%); assay type: functional
PC-12 [7] = assay: Neuroprotective activity against 6-OHDA-induced apoptosis in rat PC12 cells assessed as viable cells at 5 uM after 24 hrs by 7-AAD/annexin V APC staining-based flow cytometric method (reference value: […]); assay type: functional; conditions: PC-12, 24 h, read-out: Activity
PC-12 [8] = assay: Neuroprotective activity against 6-OHDA-induced apoptosis in rat PC12 cells assessed as late apoptotic cells at 10 uM after 24 hrs by 7-AAD/annexin V APC staining-based flow cytometric method (reference value: 4.4%); assay type: functional
PC-12 [9] = assay: Neuroprotective activity against 6-OHDA-induced apoptosis in rat PC12 cells assessed as necrotic cells at 10 uM after 24 hrs by 7-AAD/annexin V APC staining-based flow cytometric method (reference value: 0.6%); assay type: functional
PC-12 [10] = assay: Neuroprotective activity against 6-OHDA-induced apoptosis in rat PC12 cells assessed as viable cells at 10 uM after 24 hrs by 7-AAD/annexin V APC staining-based flow cytometric method (reference value: […]); assay type: functional; conditions: PC-12, 24 h, read-out: Activity
PC-12 [11] = assay: Neuroprotective activity against 6-OHDA-induced apoptosis in rat PC12 cells assessed as necrotic cells at 20 uM after 24 hrs by 7-AAD/annexin V APC staining-based flow cytometric method (reference value: 0.6%); assay type: functional
PC-12 [12] = assay: Neuroprotective activity against 6-OHDA-induced apoptosis in rat PC12 cells assessed as necrotic cells at 40 uM after 24 hrs by 7-AAD/annexin V APC staining-based flow cytometric method (reference value: 0.6%); assay type: functional
PC-12 [13] = assay: Neuroprotective activity against 6-OHDA-induced apoptosis in rat PC12 cells assessed as viable cells at 40 uM after 24 hrs by 7-AAD/annexin V APC staining-based flow cytometric method (reference value: […]); assay type: functional; conditions: PC-12, 24 h, read-out: Activity
PC-12 [14] = assay: Neuroprotective activity against rotenone-induced apoptosis in rat PC12 cells assessed as early apoptotic cells at 5 uM after 24 hrs by 7-AAD/annexin V APC staining-based flow cytometric method (reference value: 2.2%); assay type: functional
PC-12 [15] = assay: Neuroprotective activity against rotenone-induced apoptosis in rat PC12 cells assessed as necrotic cells at 10 uM after 24 hrs by 7-AAD/annexin V APC staining-based flow cytometric method (reference value: 48.6%); assay type: functional
PC-12 [16] = assay: Neuroprotective activity against rotenone-induced apoptosis in rat PC12 cells assessed as early apoptotic cells at 20 uM after 24 hrs by 7-AAD/annexin V APC staining-based flow cytometric method (reference value: 2.2%); assay type: functional
PC-12 [17] = assay: Neuroprotective activity against rotenone-induced apoptosis in rat PC12 cells assessed as late apoptotic cells at 20 uM after 24 hrs by 7-AAD/annexin V APC staining-based flow cytometric method (reference value: 9.9%); assay type: functional
PC-12 [18] = assay: Neuroprotective activity against rotenone-induced apoptosis in rat PC12 cells assessed as late apoptotic cells at 40 uM after 24 hrs by 7-AAD/annexin V APC staining-based flow cytometric method (reference value: 9.9%); assay type: functional
PC-12 [19] = assay: Neuroprotective activity against rotenone-induced apoptosis in rat PC12 cells assessed as viable cells at 40 uM after 24 hrs by 7-AAD/annexin V APC staining-based flow cytometric method (reference value: 39.3%); assay type: functional; conditions: PC-12, 24 h, read-out: Activity
PC-12 [20] = assay: Neuroprotective activity against rotenone-induced apoptosis in rat PC12 cells at 20 uM preincubated for 24 hrs followed by rotenone addition measured after 24 hrs by 7-AAD/annexin V APC staining-based flow cytometric method; assay type: functional, cell-based
PC-12 [21] = assay: Neuroprotective activity against 6-OHDA-induced apoptosis in rat PC12 cells assessed as decrease in nuclear condensation at 20 uM after 24 hrs by Hoechst 33258 staining-based fluorescent inverted microscopic method; assay type: functional, cell-based
In short: (§1)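 PC12 cells exposed to 6-OHDA or rotenone with test treatment were stained with Hoechst 33258 for 30 min, mounted on glass slides under cover slips, and examined by fluorescent inverted microscopy.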

PC-12 [22] = assay: Neuroprotective activity against rotenone-induced apoptosis in rat PC12 cells assessed as decrease in nuclear condensation at 20 uM after 24 hrs by Hoechst 33258 staining-based fluorescent inverted microscopic method; assay type: functional, cell-based; in short: as §1
PC-12 [23] = assay: Neuroprotective activity against 6-OHDA-induced reactive oxygen species accumulation in rat PC12 cells after 24 hrs by DCFH-DA probe-based flow cytometric method; assay type: functional, cell-based
In short: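 PC12 cells were seeded at 2×10^5 cells/well in six-well plates and cultured with or without various concentrations of test samples for 24 h. After washing, they were loaded with DCFH-DA for 30 min at 37 °C in the dark, washed and harvested. DCF fluorescence read by flow cytometry (ex 488/em 525 nm), reported as mean fluorescence intensity.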

Mus musculus [24] = assay: Acute toxicity in Kunming mouse assessed as mortality at 2000 mg/kg measured for 14 days; assay type: organism-based; conditions: in vivo, 336 h
In short: (§2)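 Kunming mice (20 ± 2 g), 10 per group, vehicle control group; fasted overnight, single oral dose in 0.5% CMC-Na suspension. Observed continuously for 4 h, intermittently to 24 h, then occasionally to day 14 for behaviour, mortality, food and water intake and body weight; sacrificed under ether on day 14.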

Mus musculus [25] = assay: Acute toxicity in Kunming mouse assessed as abnormal changes in water consumption at 2000 mg/kg measured for 14 days; assay type: organism-based; conditions: in vivo, 336 h; in short: as §2
in vitro = conditions: PAMPA

O=C1CCOc2cc(OCc3ccc(F)cc3)ccc21
viability at 24 h, 100 µM [1]: 93.1% | viability at 20 µM [2]: 134% | Activity (PC-12 [3]): Dose-dependent effect | Activity (PC-12 [4]): 25.1% | Activity (PC-12 [5]): 1.8% | Activity (PC-12 [6]): 3.8% | viability at 5 µM (PC-12 [7]): 69.3% | Activity (PC-12 [8]): 3.3% | Activity (PC-12 [9]): 4% | viability at 10 µM (PC-12 [10]): 70.7% | Activity (PC-12 [11]): 1.1% | Activity (PC-12 [12]): 1.9% | viability at 40 µM (PC-12 [13]): 90.8% | Activity (PC-12 [14]): 3.3% | Activity (PC-12 [15]): 30.8% | Activity (PC-12 [16]): 2.5% | Activity (PC-12 [17]): 9.5% | Activity (PC-12 [18]): 9.2% | viability at 40 µM (PC-12 [19]): 62.1% | Activity (PC-12 [20]): Dose-dependent effect | Activity (PC-12 [21]): Active | Activity (PC-12 [22]): Active | Activity (PC-12 [23]): Dose-dependent effect | Activity (Mus musculus [24]): Non-Toxic | Activity (Mus musculus [25]): Non-Toxic | Papp at 16 h, 100 ug/ml (in vitro): 14.3 ×10⁻⁶ cm/s
